# In ChEMBL document CHEMBL3603782, “Antimalarial benzoheterocyclic 4-aminoquinolines: Structure-activity relationship, in vivo evaluation, mechanistic and bioactivation studies” (Bioorg Med Chem, 2015):
# Assays:
# [1] = Lipophilicity, log P of the compound; type: physicochemical; conditions: octanol/water
# Plasmodium falciparum [2] = experiment: Antiplasmodial activity against chloroquine-sensitive Plasmodium falciparum NF54 infected in human erythrocytes after 48 hrs by [3H]-hypoxanthine incorporation assay; type: functional, organism-based
# Method in brief: (§1)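 Modified [3H]-hypoxanthine incorporation assay against P. falciparum NF54 (sensitive) and K1 (multidrug-resistant). Values are means of ≥2 or ≥3 independent experiments. The resistance index is the K1 IC50 divided by the NF54 IC50.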
# Plasmodium falciparum [3] = experiment: Resistance index, ratio of IC50 for multidrug-resistant Plasmodium falciparum K1 to IC50 for chloroquine-sensitive Plasmodium falciparum NF54; type: functional; method in brief: as §1
# Plasmodium falciparum [4] = experiment: Antiplasmodial activity against multidrug-resistant Plasmodium falciparum K1 infected in human erythrocytes after 48 hrs by [3H]-hypoxanthine incorporation assay; type: functional, organism-based; method in brief: as §1
# CHO = experiment: Cytotoxicity against CHO cells by MTT assay; type: cell-based; conditions: Cricetulus griseus
# Method in brief: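 CHO cells, MTT assay. Stocks 20 mg/mL in DMSO, diluted in complete medium; undissolved samples tested as suspensions. Emetine served as reference (10-fold dilutions, 6 concentrations, lowest 0.001 µg/mL). IC50 derived from full dose–response curves by non-linear fitting.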
# [5] = Inhibition of beta haematin formation after 5 to 6 hrs by pyridine-ferrichrome method; type: physicochemical
# Method in brief: (§2)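 Modified β-haematin inhibition assay. Compounds from DMSO stocks, 0–1000 µM final, in duplicate. NP-40 added (30.55 µM). Haematin suspension added to give 0.5 M acetate pH 4.8 and 100 µM haematin, then incubated 5–6 h at 37 °C. Free haeme detected with pyridine/H2O/acetone/0.2 M HEPES pH 7.4 reagent (final pyridine ~5% v/v) plus acetone, and absorbance read.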
# [6] = Selectivity index, ratio of IC50 for CHO cells to IC50 for chloroquine-sensitive Plasmodium falciparum NF54; type: toxicity, cell-based; conditions: hamster, read-out: Ratio IC50
# Plasmodium falciparum [7] = experiment: Resistance index, ratio of IC50 for multidrug-resistant Plasmodium falciparum K1 to IC50 for Plasmodium falciparum W2; type: functional
# [8] = Inhibition of beta haematin formation at 1000 uM after 5 to 6 hrs by pyridine-ferrichrome method; type: physicochemical; method in brief: as §2
# [9] = Metabolic stability in human liver microsomes assessed as compound remaining at […] after 30 mins by HPLC-MS/MS analysis in presence of NADPH; type: ADME; conditions: read-out: Stability
# [10] = Metabolic stability in BALB/c mouse liver microsomes assessed as compound remaining at […] after 30 mins by HPLC-MS/MS analysis in presence of NADPH; type: ADME; conditions: read-out: Stability
smiles,measurement,setting,value
COCCc1nc2cc(Nc3ccnc4cc(Cl)ccc34)ccc2o1,logP,[1],3.11
same,IC50,Plasmodium falciparum [2],1090 nM
same,Ratio IC50,Plasmodium falciparum [3],1.93
same,IC50,Plasmodium falciparum [4],2110 nM
Clc1ccc2c(Nc3ccc4oc(NCCc5ccccn5)nc4c3)ccnc2c1,IC50,CHO,> 240000 nM
same,logP,[1],4.42
same,IC50,Plasmodium falciparum [2],402 nM
same,Ratio IC50,Plasmodium falciparum [3],2.12
same,IC50,[5],63000 nM
same,IC50,Plasmodium falciparum [4],851 nM
Clc1ccc2c(Nc3ccc4oc(NCCN5CCOCC5)nc4c3)ccnc2c1,selectivity ratio,[6],1150
same,IC50,CHO,124000 nM
same,IC50,Plasmodium falciparum [2],108 nM
same,Ratio IC50,Plasmodium falciparum [3],1.83
same,IC50,[5],80000 nM
same,IC50,Plasmodium falciparum [4],198 nM
Clc1ccc2c(Nc3ccc4[nH]c(NCCN5CCCCC5)nc4c3)ccnc2c1,Ratio IC50,Plasmodium falciparum [7],0.02
Clc1cccc(CNc2nc3cc(Nc4ccnc5cc(Cl)ccc45)ccc3o2)c1,selectivity ratio,[6],207
same,IC50,CHO,25700 nM
same,logP,[1],5.7
same,IC50,Plasmodium falciparum [2],124 nM
same,Ratio IC50,Plasmodium falciparum [3],1.8
same,IC50,[5],27100 nM
same,IC50,Plasmodium falciparum [4],223 nM
O=[N+]([O-])c1ccc2oc(NCc3ccccn3)nc2c1,IC50,Plasmodium falciparum [2],> 20000 nM
same,inhibition (INH),[8],Not Active
same,IC50,Plasmodium falciparum [4],> 20000 nM
CN(C)CCCNc1nc2cc([N+](=O)[O-])ccc2o1,IC50,Plasmodium falciparum [2],> 20000 nM
same,inhibition (INH),[8],Not Active
same,IC50,Plasmodium falciparum [4],11000 nM
CN1CCN(Nc2nc3cc(Nc4ccnc5cc(Cl)ccc45)ccc3o2)CC1,selectivity ratio,[6],849
same,IC50,CHO,122000 nM
same,logP,[1],2.6
same,IC50,Plasmodium falciparum [2],144 nM
same,Ratio IC50,Plasmodium falciparum [3],1.67
same,IC50,[5],73300 nM
same,IC50,Plasmodium falciparum [4],240 nM
O=C1CCCN1CCCNc1nc2cc(Nc3ccnc4cc(Cl)ccc34)ccc2o1,selectivity ratio,[6],15.8
same,IC50,CHO,29600 nM
same,logP,[1],2.88
same,IC50,Plasmodium falciparum [2],1880 nM
same,Ratio IC50,Plasmodium falciparum [3],0.41
same,IC50,[5],97500 nM
same,IC50,Plasmodium falciparum [4],773 nM
Clc1ccc2c(Nc3ccc4oc(NCCCN5CCOCC5)nc4c3)ccnc2c1,remaining at 0.5 h,[9],27%
same,remaining at 0.5 h,[10],26%
same,selectivity ratio,[6],351
same,IC50,CHO,13700 nM
same,logP,[1],3.09
same,IC50,Plasmodium falciparum [2],39 nM
same,Ratio IC50,Plasmodium falciparum [3],2.05
same,IC50,[5],80100 nM
same,IC50,Plasmodium falciparum [4],80 nM
O=[N+]([O-])c1ccc2oc(NCCN3CCCC3)nc2c1,IC50,Plasmodium falciparum [2],1640 nM
same,inhibition (INH),[8],Not Active
same,IC50,Plasmodium falciparum [4],2930 nM
Clc1ccc2c(Nc3ccc(NCCN4CCCC4)nc3)ccnc2c1,Ratio IC50,Plasmodium falciparum [7],4.38
O=[N+]([O-])c1ccc2oc(NCCc3ccccn3)nc2c1,IC50,Plasmodium falciparum [2],> 20000 nM
same,inhibition (INH),[8],Not Active
same,IC50,Plasmodium falciparum [4],> 20000 nM
Clc1ccc2c(Nc3ccc4oc(N5CCN(c6ccccc6)CC5)nc4c3)ccnc2c1,selectivity ratio,[6],105
same,IC50,CHO,28700 nM
same,logP,[1],6.05
same,IC50,Plasmodium falciparum [2],274 nM
same,Ratio IC50,Plasmodium falciparum [3],3.19
same,IC50,[5],29600 nM
same,IC50,Plasmodium falciparum [4],875 nM
CN1CCN(c2nc3cc(Nc4ccnc5cc(Cl)ccc45)ccc3o2)CC1,remaining at 0.5 h,[9],61%
same,remaining at 0.5 h,[10],18%
same,IC50,CHO,> 240000 nM
same,logP,[1],3.9
same,IC50,Plasmodium falciparum [2],51 nM
same,Ratio IC50,Plasmodium falciparum [3],1.94
same,IC50,[5],71700 nM
same,IC50,Plasmodium falciparum [4],99 nM
Clc1ccc2c(Nc3ccc4sc(NCCN5CCCC5)nc4c3)ccnc2c1,Ratio IC50,Plasmodium falciparum [7],1.17
O=[N+]([O-])c1ccc2oc(N3CCN(c4ccccc4)CC3)nc2c1,IC50,Plasmodium falciparum [2],> 20000 nM
same,inhibition (INH),[8],Not Active
same,IC50,Plasmodium falciparum [4],> 20000 nM
CCN(CC)CCNc1nc2cc(Nc3ccnc4cc(Cl)ccc34)ccc2o1,remaining at 0.5 h,[9],78%
same,remaining at 0.5 h,[10],74%
same,selectivity ratio,[6],1040
same,IC50,CHO,11500 nM
same,IC50,Plasmodium falciparum [2],11 nM
same,Ratio IC50,Plasmodium falciparum [3],3.82
same,IC50,[5],244000 nM
same,IC50,Plasmodium falciparum [4],42 nM
CCN(CC)c1nc2cc([N+](=O)[O-])ccc2o1,IC50,Plasmodium falciparum [2],> 20000 nM
same,inhibition (INH),[8],Not Active
same,IC50,Plasmodium falciparum [4],> 20000 nM
CC[C@H]1CN2CCc3cc(OC)c(OC)cc3[C@@H]2C[C@@H]1C[C@H]1NCCc2cc(OC)c(OC)cc21 [EMETINE],IC50,CHO,104 nM
Clc1ccc2c(Nc3ccc(NCCN4CCOCC4)nc3)ccnc2c1,Ratio IC50,Plasmodium falciparum [7],1.78
CCN(CC)c1nc2cc(Nc3ccnc4cc(Cl)ccc34)ccc2o1,selectivity ratio,[6],448
same,IC50,CHO,229000 nM
same,logP,[1],4.78
same,IC50,Plasmodium falciparum [2],512 nM
same,Ratio IC50,Plasmodium falciparum [3],2.69
same,IC50,[5],50700 nM
same,IC50,Plasmodium falciparum [4],1380 nM
Clc1ccc2c(Nc3ccc4oc(NCc5ccccn5)nc4c3)ccnc2c1,IC50,CHO,> 240000 nM
same,IC50,Plasmodium falciparum [2],406 nM
same,Ratio IC50,Plasmodium falciparum [3],2.17
same,IC50,[5],106000 nM
same,IC50,Plasmodium falciparum [4],883 nM
Clc1ccc2oc(N3CCN(c4ccccc4)CC3)nc2c1,IC50,Plasmodium falciparum [2],> 20000 nM
same,inhibition (INH),[8],Not Active
same,IC50,Plasmodium falciparum [4],> 20000 nM
CN1CCN(c2nc3cc([N+](=O)[O-])ccc3o2)CC1,IC50,Plasmodium falciparum [2],> 20000 nM
same,inhibition (INH),[8],Not Active
same,IC50,Plasmodium falciparum [4],> 20000 nM
Clc1ccc2c(Nc3ccc4oc(NCc5ccncc5)nc4c3)ccnc2c1,IC50,CHO,> 240000 nM
same,logP,[1],4.55
same,IC50,Plasmodium falciparum [2],630 nM
same,Ratio IC50,Plasmodium falciparum [3],2.47
same,IC50,[5],93000 nM
same,IC50,Plasmodium falciparum [4],1550 nM
Clc1ccc2c(Nc3ccc4oc(NCc5cccnc5)nc4c3)ccnc2c1,selectivity ratio,[6],532
same,IC50,CHO,164000 nM
same,logP,[1],4.68
same,IC50,Plasmodium falciparum [2],309 nM
same,Ratio IC50,Plasmodium falciparum [3],2.28
same,IC50,[5],100000 nM
same,IC50,Plasmodium falciparum [4],704 nM
CN(C)CCCNc1nc2cc(Nc3ccnc4cc(Cl)ccc34)ccc2o1,remaining at 0.5 h,[9],78%
same,remaining at 0.5 h,[10],44%
same,selectivity ratio,[6],665
same,IC50,CHO,12600 nM
same,logP,[1],3.44
same,IC50,Plasmodium falciparum [2],19 nM
same,Ratio IC50,Plasmodium falciparum [3],7.84
same,IC50,[5],174000 nM
same,IC50,Plasmodium falciparum [4],149 nM
CCN(CC)CCCNc1nc2cc(Nc3ccnc4cc(Cl)ccc34)ccc2o1,remaining at 0.5 h,[9],70%
same,remaining at 0.5 h,[10],70%
same,selectivity ratio,[6],455
same,IC50,CHO,6370 nM
same,logP,[1],4.12
same,IC50,Plasmodium falciparum [2],14 nM
same,Ratio IC50,Plasmodium falciparum [3],6.07
same,IC50,[5],165000 nM
same,IC50,Plasmodium falciparum [4],85 nM
CCN(CC)CCNc1nc2cc(Nc3ccnc4cc(Cl)ccc34)ccc2[nH]1,Ratio IC50,Plasmodium falciparum [7],4.14
CN(C)Cc1nc2cc(Nc3ccnc4cc(Cl)ccc34)ccc2o1,IC50,Plasmodium falciparum [2],213 nM
same,Ratio IC50,Plasmodium falciparum [3],1.93
same,IC50,Plasmodium falciparum [4],411 nM
Clc1cccc(N2CCN(c3nc4cc(Nc5ccnc6cc(Cl)ccc56)ccc4o3)CC2)c1,remaining at 0.5 h,[9],36%
same,remaining at 0.5 h,[10],> 99%
same,selectivity ratio,[6],852
same,IC50,CHO,172000 nM
same,logP,[1],6.57
same,IC50,Plasmodium falciparum [2],202 nM
same,Ratio IC50,Plasmodium falciparum [3],2.04
same,IC50,[5],24700 nM
same,IC50,Plasmodium falciparum [4],412 nM
